FXIIa mix inh = inhibitors of human coagulation factor XIIa, pooled mixtures | P00748 | purified FXIIa, fluorogenic substrate | inhibition, % at 5 µM | 62,000 tested, 0.2% active;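 further: 0% = enzyme without compound and 100% = no enzyme blank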
FXIa mix inh = blocks human factor XIa in pooled compound mixtures | purified FXIa, fluorogenic substrate | inhibition, % at 5 µM | 62,000 tested, 0.19% active | P03951 | AID 680;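 further: each value is inhibition by a whole ten-compound pool holding the compound; 0% = enzyme with no mixture and 100% = wells lacking enzyme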
Cathepsin G inh = inhibitors of human cathepsin G; inhibition, % at 5 µM (by protocol); P08311; 62,000 tested, 0.2% active; AID 581; purified enzyme, AMC-tetrapeptide fluorescence, pooled mixtures;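 active means inhibition above 20% in each of the two mixture wells holding the compound; inactive means inhibition of 20% or less in either well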;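 further: 0% = enzyme control without mixture and 100% = blank lacking enzyme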
C1s block = human complement C1s inhibition | P09871 | purified C1s, fluorogenic AMC substrate, pooled mixtures | mean inhibition % of two 10-compound mixtures (stronger effect = higher value), % at 5 µM (by protocol) | 62,000 tested, 0.16% active | AID 538;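 active means inhibition above 20% in each of the two 10-compound mixture wells holding the compound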;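 further: 0% = enzyme wells lacking compound mixture and 100% = no-enzyme blank wells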
Target sequence (P09871 16-437 limits assumed): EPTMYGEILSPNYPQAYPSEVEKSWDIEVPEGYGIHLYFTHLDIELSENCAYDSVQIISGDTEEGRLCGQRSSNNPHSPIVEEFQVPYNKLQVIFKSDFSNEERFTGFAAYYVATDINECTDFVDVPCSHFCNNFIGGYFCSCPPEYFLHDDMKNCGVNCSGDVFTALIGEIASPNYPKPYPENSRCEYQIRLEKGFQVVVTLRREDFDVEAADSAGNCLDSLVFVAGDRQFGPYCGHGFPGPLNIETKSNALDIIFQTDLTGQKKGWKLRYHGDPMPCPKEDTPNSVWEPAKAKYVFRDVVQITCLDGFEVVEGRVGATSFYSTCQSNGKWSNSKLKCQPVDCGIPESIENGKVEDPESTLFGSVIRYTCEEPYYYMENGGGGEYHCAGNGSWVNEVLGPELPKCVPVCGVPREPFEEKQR
Target sequence (P09871 438-688 limits assumed): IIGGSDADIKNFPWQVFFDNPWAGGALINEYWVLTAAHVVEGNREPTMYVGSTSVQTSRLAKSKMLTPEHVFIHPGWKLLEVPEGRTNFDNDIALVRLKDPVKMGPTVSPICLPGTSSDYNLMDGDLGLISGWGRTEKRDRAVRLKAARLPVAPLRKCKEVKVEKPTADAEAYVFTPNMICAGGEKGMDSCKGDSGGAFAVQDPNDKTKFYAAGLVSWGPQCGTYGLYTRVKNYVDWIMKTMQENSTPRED
AP ELISA ortho = alternative pathway complement inhibition, orthogonal assay. Human serum alternative complement pathway, LPS-coated ELISA, C3 deposition; tested in compound mixtures. AID 1235. 62,000 tested, 0.08% active. inhibition, % at 5 µM;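 active means inhibition above 30% in each of the two pooled mixtures holding the compound, so the lower value exceeds 30%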;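 further: 0% = serum in Mg-EGTA without compound and 100% = EDTA serum blank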
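Test system – human serum alternative complement pathway, C3 deposition on LPS-coated wells · Buffer or medium – diluted human serum in Mg2+-EGTA GVB++ · Compound dosing – 5 µM each compound, pools of ten, 50 µM per pool · Schedule – 1 h serum-compound exposure at 37 °C · Measured by – Anti-C3 ELISA, OD 450 nm · Read-out basis – percent inhibition of C3 deposition onto LPS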
MMP-13 inhibitor = inhibitors of human MMP13 | 65,000 tested, 0.07% active | AID 570 | inhibition, % at 4 µM | P45452 | MMP-13 fTHP FRET cleavage, Mca fluorescence;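 active means inhibition above the mean of compound-free control plate wells plus 3 SD, cut at about 14% in these data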;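 further: 0% = DMSO wells and 100% = wells with reference MMP-13 inhibitor after basal subtraction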
* = called active by the depositor; i = inactive; / = not tested or not shown. This is a sample that favours compounds with a hit; in the whole collection about 0.58% have one here. Unless noted, no stated cut-off is given here; in the data, active means inhibition above about 20% (passing the limit was not always enough); inactive means the rest.

SMILES	FXIIa mix inh	FXIa mix inh	Cathepsin G inh	C1s block	AP ELISA ortho	MMP-13 inhibitor
CCOc1ccc(S(=O)(=O)N(CC(=O)O)c2ccc(C)cc2)cc1	48.0*	-0.8	2.7	3.1	-7.3	3.6
CC(C)CCOP(=O)(c1ccc(N(C)C)cc1)C(O)c1ccccn1 (configuration not stated)	4.9	-1.3	7.2	-0.8	15.2	5.0
CC1=C(C(=O)NCc2ccccn2)C2(CCC(C)CC2)OC1=O (configuration not stated)	-16.7	0.0	8.2	9.9	-6.2	4.2
CCOC(=O)C1CCN(C(=O)CC(C)c2ccccc2)CC1 (configuration not stated)	3.2	5.2	0.5	0.7	12.6	1.8
CC1(C(=O)NCc2cccnc2)CCC(=O)N1Cc1cccs1 (configuration not stated)	2.9	-0.9	5.4	2.8	35.6*	-1.2
CCOC(=O)N1CCC(N2C(=O)c3cc(C(=O)NC4CCCCC4)ccc3C2O)CC1 (configuration not stated)	2.6	24.8*	-1.8	-4.3	4.9	-7.2
O=C(Oc1ccc(Cl)cc1N1C(=O)CCC1=O)c1ccco1	3.4	14.0	20.1	26.3*	9.2	-5.8
COc1ccc(N2C(=O)C3CCCN3C2c2cccc(C)c2)cc1Cl (configuration not stated)	22.6*	3.3	2.9	-27.0	8.0	-2.5
O=C(CCn1[nH]c(=O)c2ccccc2c1=O)OC1CCCCC1	3.7	20.5*	9.7	15.0	-0.5	-6.6
CCCN1C(=O)c2cc(C(=O)NC3CCCCCC3)ccc2C1O (configuration not stated)	10.1	5.0	-1.3	-15.6	4.7	/
COC(=O)c1nc2n(n1)C(c1cc(OC)ccc1OC)C(C(=O)OC1CCCCC1)=C(C)N2 (configuration not stated)	-0.1	0.8	-8.8	-39.1	-2.6	0.5
CCOC(=O)N1CCC(NC(=O)C2CCCN(Cc3nc(-c4cccc(Cl)c4)oc3C)C2)CC1 (configuration not stated)	1.4	21.2*	4.3	-10.0	13.1	-5.0
O=C(c1ccco1)N1C(=O)c2cccc3cccc1c23	4.6	4.2	14.5	25.4*	0.3	-0.7
Cc1ccc(NC(=O)c2c(-c3c(F)cccc3Cl)noc2C)cc1F	12.8	6.0	-2.1	1.3	5.8	-4.2
Cn1c(=O)n(C)c2cc(C(N)=O)ccc21	31.6*	1.7	14.2	16.3	8.8	-5.4
O=C1CN(Cc2ccccc2)C(=NCc2ccco2)S1	1.1	10.3	6.3	6.1	10.8	-2.0
Cc1ccc(Cn2ncc3c(N4CCN(c5ccccc5C)CC4)ncnc32)cc1	4.2	13.0	19.6	22.1*	10.0	7.4
CCN(CC)c1ccc(NC(=O)Nc2cccc(C(C)=O)c2)cc1	-0.2	5.0	1.5	7.8	21.0	1.6
CCOC(=O)N1CCN(C(=O)c2ccc3c(=O)n(Cc4ccccc4)c(=S)[nH]c3c2)CC1	-3.6	57.2*	-1.7	-5.4	-9.1	3.0
CN1C(=O)c2ccc(C(=O)NC3CCCCC3)cc2C1=O	5.9	-8.0	0.8	-69.2	40.7*	5.2
COc1nc(N)nc(N2CCOCC2)n1	2.8	-1.5	3.9	-30.3	5.2	14.7*
COc1cc(C2c3c(oc4ccccc4c3=O)C(=O)N2Cc2ccncc2)ccc1O (configuration not stated)	3.7	8.8	-1.4	-6.0	12.1	-6.5
CCCCOC(=O)CCn1[nH]c(=O)c2ccccc2c1=O	0.5	6.4	12.9	14.5	2.4	2.2
Cc1sc2nc(C(C)Nc3ccccc3N3CCOCC3)[nH]c(=O)c2c1C (configuration not stated)	-0.1	3.3	2.4	-19.8	19.8	-8.3
CCCN1C(=O)C(O)(C2CC(=O)CC(C)(C)O2)c2ccccc21 (configuration not stated)	22.0*	1.4	7.7	1.1	23.6	3.2
SMILES	FXIIa mix inh	FXIa mix inh	Cathepsin G inh	C1s block	AP ELISA ortho	MMP-13 inhibitor
CCOC(=O)C1CCN(C(=O)CSc2ccccc2)CC1	5.6	6.0	13.5	64.8*	8.3	-0.2
COCCOC(=O)C1=C(C)N=C2SCCC(=O)N2C1c1ccc(OC(=O)c2ccco2)cc1 (configuration not stated)	12.6	1.2	5.6	-20.9	18.1	2.9
COc1cc(-c2nnc(SCC(=O)c3cc(C)n(CC4CCCO4)c3C)o2)cc(OC)c1OC (configuration not stated)	2.9	12.3	19.2	22.4*	13.6	1.0
COC(=O)CSc1nc2nc(C)cc(C)n2n1	4.8	9.6	9.1	16.7	14.3	-4.7
O=C(CCCCCN1C(=O)CCC1=O)Nc1ccc2c(c1)OCO2	22.8*	5.5	8.0	20.8	6.8	-0.6
O=C(NCc1ccccc1F)C1CCN(C(=O)NCc2ccccc2)CC1	1.6	-9.3	1.3	-27.5	33.1*	-0.5
COC(=O)C(NC(=O)c1ccco1)(Nc1ccc(Br)cn1)C(F)(F)F (configuration not stated)	/	/	/	/	/	-4.1
CCOc1cc(C2NC(=O)NC(C)=C2C(=O)OCc2ccccc2)ccc1O (configuration not stated)	5.9	3.5	7.5	8.1	7.5	-3.6
COc1ccc(S(=O)(=O)n2nc(OC(=O)c3ccccc3)cc2N)cc1	11.8	27.7*	35.0*	23.4	15.6	-1.3
COc1cccc(OC)c1C(=O)N1CCN(Cc2ccccc2C)CC1	12.2	8.8	-0.6	-26.7	6.6	4.0
COc1ccc(S(=O)(=O)n2nc(OC(=O)c3cccs3)cc2N)cc1	2.2	20.9	37.5*	-15.9	13.7	0.6
Nc1cc(N)nc(SCCOc2ccccc2F)n1	2.0	77.3*	14.2	30.2	10.6	2.5
CC(C)(C)C(=O)/C=C(\N)c1ccncc1	-0.2	3.7	9.8	16.1	40.4*	-2.7
CCN1CCN(CCNC(=O)C2CCCN(Cc3nc(-c4cccc(Cl)c4)oc3C)C2)CC1 (configuration not stated)	8.9	10.0	-1.3	-4.2	21.3	-1.8
O=C(NC1CCCCC1)C1CCN(C(=O)NCc2ccccc2)CC1	10.4	5.2	8.0	9.8	6.3	-1.2
Nc1nc(Cn2nnc(-c3ccccc3Cl)n2)nc(N2CCOCC2)n1	20.9*	2.8	0.2	2.2	8.9	4.0
Nc1cc(N)nc(SCCOc2ccccc2)n1	7.5	-10.5	-12.9	-73.8	13.1	2.4
CC(C)COP(=O)(c1ccc(N(C)C)cc1)C(O)c1ccccn1 (configuration not stated)	47.5*	6.5	9.3	11.7	5.6	0.4
CCC(=O)Nc1nc(C)cc(SCC(=O)OC)n1	-0.8	20.7*	9.0	17.4	0.7	1.2
CC(=O)Nc1cccc(NC(=O)Nc2ccc(C(C)=O)cc2)c1	24.0	25.3*	25.3	-5.5	11.5	2.7
COc1ccc(-c2nc(C#N)c(N3CCCCCC3)o2)cc1OC	2.4	1.3	5.7	-18.7	-0.5	i
